Source: ChEMBL document CHEMBL1240400, “Comparative in vitro activities of nemonoxacin (TG-873870), a novel nonfluorinated quinolone, and other quinolones against clinical isolates” (2010)
≈ marks a conversion by molar mass, not a printed value.

What was measured:
Assay type in all cases: functional
[1] = test system: Proteus mirabilis; test: Antibacterial activity against Proteus mirabilis by broth dilution method
[2] = test system: Streptococcus viridans; test: Antibacterial activity against Streptococcus viridans by broth dilution method
Outline: (§1)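 Streptococci were tested by CLSI broth microdilution in Mueller-Hinton broth with 3% lysed horse blood, seeded from a 0.5 McFarland suspension. Incubated overnight at 35°C in ambient air, with quality control strains in each run. MIC taken over a per-agent dilution range.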

[3] = test system: Klebsiella pneumoniae; test: Antibacterial activity against Klebsiella pneumoniae by broth dilution method
Outline: (§2)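 Broth microdilution per CLSI in panels spanning a dilution range of each agent. Cation-adjusted Mueller-Hinton broth, final inoculum 5 × 10^5 CFU/ml from a 0.5 McFarland suspension. Incubated overnight at 35°C in ambient air, with quality control strains in each run. MIC reported; values at or below the lowest concentration tested are given as that concentration.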

[4] = test system: Pseudomonas aeruginosa; test: Antibacterial activity against Pseudomonas aeruginosa by broth dilution method
[5] = test system: Neisseria gonorrhoeae; test: Antibacterial activity against ciprofloxacin resistant Neisseria gonorrhoeae isolates by broth dilution method
Outline: (§3)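 Neisseria gonorrhoeae clinical isolates tested by CLSI broth microdilution in Mueller-Hinton broth with 3% lysed horse blood, inoculated from a 0.5 McFarland suspension. Plates were incubated overnight at 35°C in 5% CO2, and the MIC was read as the lowest inhibitory concentration. Quality control strains were included in each run.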

[6] = test system: Streptococcus pneumoniae; test: Antibacterial activity against Levofloxacin resistant Streptococcus pneumoniae by broth dilution method
Outline: (§4)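 Streptococcus pneumoniae clinical isolates tested by CLSI broth microdilution. A 0.5 McFarland suspension was diluted into Mueller-Hinton broth with 3% lysed horse blood, then tested against serial drug dilutions. Plates were incubated overnight at 35°C in ambient air, and the MIC was read as the lowest inhibitory concentration. Quality control strains were included in each run.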

[7] = test system: Enterococcus faecium; test: Antibacterial activity against vancomycin resistant Enterococcus faecium by broth dilution method
Outline: (§5)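 Clinical isolates tested by CLSI broth microdilution in panels holding serial twofold drug dilutions in cation-adjusted Mueller-Hinton broth. Final inoculum 5 × 10^5 CFU/ml was made from a 0.5 McFarland suspension. Plates were incubated overnight at 35°C in ambient air, and the MIC was read as the lowest concentration inhibiting growth. Quality control strains were included in each run.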

[8] = test system: Staphylococcus aureus; test: Antibacterial activity against ciprofloxacin and methicillin resistant Staphylococcus aureus by broth dilution method; outline: as §5
[9] = test system: Haemophilus influenzae; test: Antibacterial activity against Haemophilus influenzae by broth dilution method
Outline: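 Broth microdilution per CLSI using Haemophilus Test Medium broth, seeded from a 0.5 McFarland suspension. Incubated overnight at 35°C in ambient air, with quality control strains in each run. MIC read against a tested dilution range; values at the low limit are given as the lowest concentration.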

[10] = test system: Staphylococcus epidermidis; test: Antibacterial activity against methicillin resistant coagulase negative Staphylococcus epidermidis by broth dilution method
[11] = test system: Acinetobacter baumannii; test: Antibacterial activity against Acinetobacter baumannii by broth dilution method; outline: as §2
[12] = test system: Neisseria gonorrhoeae; test: Antibacterial activity against moxifloxacin resistant Neisseria gonorrhoeae isolates by broth dilution method; outline: as §3
[13] = test system: Enterococcus faecalis; test: Antibacterial activity against vancomycin resistant Enterococcus faecalis by broth dilution method
[14] = test system: Enterococcus faecalis; test: Antibacterial activity against Enterococcus faecalis by broth dilution method
[15] = test system: Enterococcus faecium; test: Antibacterial activity against Enterococcus faecium by broth dilution method; outline: as §5
[16] = test system: Escherichia coli; test: Antibacterial activity against ciprofloxacin susceptible Escherichia coli by broth dilution method; outline: as §2
[17] = test system: Escherichia coli; test: Antibacterial activity against ciprofloxacin resistant Escherichia coli by broth dilution method; outline: as §5
[18] = test system: Neisseria gonorrhoeae; test: Antibacterial activity against levofloxacin resistant Neisseria gonorrhoeae isolates by broth dilution method; outline: as §3
[19] = test system: Citrobacter freundii; test: Antibacterial activity against Citrobacter freundii by broth dilution method; outline: as §2
[20] = test system: Enterobacter cloacae; test: Antibacterial activity against Enterobacter cloacae by broth dilution method
[21] = test system: Staphylococcus; test: Antibacterial activity against methicillin resistant coagulase negative Staphylococcus by broth dilution method
[22] = test system: Streptococcus pyogenes; test: Antibacterial activity against Streptococcus pyogenes by broth dilution method; outline: as §1
[23] = test system: Streptococcus pneumoniae; test: Antibacterial activity against Levofloxacin susceptible Streptococcus pneumoniae by broth dilution method; outline: as §4
[24] = test system: Staphylococcus aureus; test: Antibacterial activity against ciprofloxacin susceptible and methicillin resistant Staphylococcus aureus by broth dilution method; outline: as §5
[25] = test system: Staphylococcus aureus; test: Antibacterial activity against methicillin susceptible Staphylococcus aureus by broth dilution method
[26] = test system: Streptococcus agalactiae; test: Antibacterial activity against Streptococcus agalactiae by broth dilution method; outline: as §1

COc1c(N2C[C@@H]3CCCN[C@@H]3C2)c(F)cc2c(=O)c(C(=O)O)cn(C3CC3)c12 [MOXIFLOXACIN]
MIC50 [1]: 8 µg/mL (≈ 19.9 µM) | MIC90 [1]: > 8 µg/mL | MIC50 [2]: 0.12 µg/mL (≈ 0.299 µM) | MIC90 [2]: 0.25 µg/mL (≈ 0.623 µM) | MIC50 [3]: 4 µg/mL (≈ 9.96 µM) | MIC90 [3]: > 8 µg/mL | MIC50 [4]: > 8 µg/mL | MIC90 [4]: > 8 µg/mL | MIC [5]: 2 µg/mL (≈ 4.98 µM) | MIC [6]: 2 µg/mL (≈ 4.98 µM) | MIC50 [6]: 2 µg/mL (≈ 4.98 µM) | MIC90 [6]: 8 µg/mL (≈ 19.9 µM) | MIC [7]: 1 µg/mL (≈ 2.49 µM) | MIC50 [8]: 4 µg/mL (≈ 9.96 µM) | MIC90 [8]: 4 µg/mL (≈ 9.96 µM) | MIC50 [9]: 0.25 µg/mL (≈ 0.623 µM) | MIC90 [9]: > 8 µg/mL | MIC50 [10]: 0.12 µg/mL (≈ 0.299 µM) | MIC90 [10]: 2 µg/mL (≈ 4.98 µM) | MIC50 [11]: 1 µg/mL (≈ 2.49 µM) | MIC90 [11]: > 8 µg/mL | MIC [12]: 0.5 µg/mL (≈ 1.25 µM) | MIC50 [13]: 0.5 µg/mL (≈ 1.25 µM) | MIC50 [14]: 0.5 µg/mL (≈ 1.25 µM) | MIC90 [14]: > 8 µg/mL | MIC50 [15]: > 8 µg/mL | MIC90 [15]: > 8 µg/mL | MIC50 [16]: 0.5 µg/mL (≈ 1.25 µM) | MIC90 [16]: 1 µg/mL (≈ 2.49 µM) | MIC50 [17]: > 8 µg/mL | MIC90 [17]: > 8 µg/mL | MIC [18]: 1 µg/mL (≈ 2.49 µM) | MIC50 [19]: 0.5 µg/mL (≈ 1.25 µM) | MIC90 [19]: 8 µg/mL (≈ 19.9 µM)

C[C@H]1COc2c(N3CCN(C)CC3)c(F)cc3c(=O)c(C(=O)O)cn1c23.C[C@H]1COc2c(N3CCN(C)CC3)c(F)cc3c(=O)c(C(=O)O)cn1c23.O [LEVOFLOXACIN]
MIC50 [1]: 2 µg/mL | MIC90 [1]: > 16 µg/mL | MIC50 [2]: 1 µg/mL | MIC90 [2]: 2 µg/mL | MIC50 [3]: 2 µg/mL | MIC90 [3]: > 16 µg/mL | MIC50 [4]: 8 µg/mL | MIC90 [4]: > 16 µg/mL | MIC50 [20]: 2 µg/mL | MIC90 [20]: 16 µg/mL | MIC50 [21]: 0.5 µg/mL | MIC90 [21]: 8 µg/mL | MIC [5]: 2 µg/mL | MIC50 [6]: 16 µg/mL | MIC90 [6]: > 16 µg/mL | MIC50 [22]: 1 µg/mL | MIC90 [22]: 2 µg/mL | MIC [7]: 2 µg/mL | MIC50 [8]: 16 µg/mL | MIC90 [8]: 16 µg/mL | MIC50 [23]: 1 µg/mL | MIC90 [23]: 2 µg/mL | MIC50 [9]: 0.25 µg/mL | MIC90 [9]: 8 µg/mL | MIC50 [10]: 0.5 µg/mL | MIC90 [10]: 8 µg/mL | MIC50 [24]: 0.25 µg/mL | MIC90 [24]: 0.25 µg/mL | MIC50 [11]: 2 µg/mL | MIC90 [11]: 16 µg/mL | MIC [12]: 0.5 µg/mL | MIC50 [25]: 0.25 µg/mL | MIC90 [25]: 1 µg/mL | MIC50 [13]: 2 µg/mL | MIC50 [26]: 1 µg/mL | MIC90 [26]: 2 µg/mL | MIC50 [14]: 2 µg/mL | MIC90 [14]: > 16 µg/mL | MIC50 [15]: > 16 µg/mL | MIC90 [15]: > 16 µg/mL | MIC50 [16]: 0.5 µg/mL | MIC90 [16]: 1 µg/mL | MIC50 [17]: > 16 µg/mL | MIC90 [17]: > 16 µg/mL | MIC [18]: 1 µg/mL | MIC50 [19]: 0.12 µg/mL | MIC90 [19]: 2 µg/mL
